Most compounds without a hit are left out; they make up all but 3.5% or so of the library.
Env fusion inh: blocks HIV Env-driven cell-cell fusion; HeLa-JRFL Env/CEM21 cell fusion, luciferase; inhibition, % at 12.3 µM; 1.1% of 360,000 active; AID 651610;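 active = mean replicate inhibition score of at least 50 and every replicate individually at or above 50; inconclusive = only one of the two criteria met; inactive = mean below 50 and not all replicates reaching 50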;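 note: 0% = plate neutral controls and 100% = maraviroc near 300 nM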
ERAP1 inh: blocks human ERAP1 aminopeptidase activity; recombinant ERAP1, Leu-AMC fluorescence, 60 min; AID 652197; inhibition, % at 10.7 µM; 0.15% of 340,000 active; Q9NZ08;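 active = mean replicate inhibition of at least 30%, or all replicates individually reaching that 30% level; inactive = mean below 30% and not every replicate reaching it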;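 note: 0% = neutral control wells and 100% = L-leucinethiol positive control wells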
Target sequence (Q9NZ08 whole entry, looked up): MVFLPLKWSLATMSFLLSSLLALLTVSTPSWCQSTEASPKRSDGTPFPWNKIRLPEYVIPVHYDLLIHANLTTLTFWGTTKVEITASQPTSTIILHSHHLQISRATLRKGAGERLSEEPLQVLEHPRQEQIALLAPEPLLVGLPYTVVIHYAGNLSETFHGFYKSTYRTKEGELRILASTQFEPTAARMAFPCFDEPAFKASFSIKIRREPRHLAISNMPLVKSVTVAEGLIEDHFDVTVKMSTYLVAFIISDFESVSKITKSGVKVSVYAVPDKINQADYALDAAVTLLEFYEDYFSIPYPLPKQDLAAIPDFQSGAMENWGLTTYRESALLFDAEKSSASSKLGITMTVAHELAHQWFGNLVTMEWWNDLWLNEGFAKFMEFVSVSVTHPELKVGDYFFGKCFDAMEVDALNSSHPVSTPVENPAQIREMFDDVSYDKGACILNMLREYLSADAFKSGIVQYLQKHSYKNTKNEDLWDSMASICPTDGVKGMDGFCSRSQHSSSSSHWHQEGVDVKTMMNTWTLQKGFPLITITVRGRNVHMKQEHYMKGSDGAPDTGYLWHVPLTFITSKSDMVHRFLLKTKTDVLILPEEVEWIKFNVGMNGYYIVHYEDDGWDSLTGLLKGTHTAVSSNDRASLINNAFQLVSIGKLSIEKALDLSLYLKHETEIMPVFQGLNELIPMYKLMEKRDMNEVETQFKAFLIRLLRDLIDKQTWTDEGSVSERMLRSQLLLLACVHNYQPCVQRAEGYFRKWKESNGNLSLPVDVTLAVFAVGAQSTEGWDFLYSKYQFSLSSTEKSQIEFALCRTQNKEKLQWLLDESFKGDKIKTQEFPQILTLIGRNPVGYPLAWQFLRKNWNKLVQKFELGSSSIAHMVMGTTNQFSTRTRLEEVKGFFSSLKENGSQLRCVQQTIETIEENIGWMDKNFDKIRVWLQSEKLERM
Cneo AK release: Cryptococcus neoformans lysis via adenylate kinase release; 0.2% of 360,000 active; C. neoformans lysis, adenylate kinase release luminescence, 4 h; normalised: neutral wells 0, clomiphene wells 100; lysis activity, % at 15 µM; AID 651654;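 active = mean lysis activity across replicates of at least 80%, whatever share of replicates individually reach that level; inactive = mean lysis activity below 80%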
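Schedule: static 4 h at 37 °C with compound, 1 h detection; system: C. neoformans cells; benchmarks: Clomiphene as positive control; buffer or medium: fresh YPD medium; measure: luminescence rise reflecting yeast cell lysis; measured by: luminescent adenylate kinase detection reagent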
esBAF inh: inhibitors of esBAF chromatin remodeling in mouse ES cells | Bmi1-luciferase knock-in reporter, 24 h; 100% = twice the neutral-well signal | reporter increase, % at 12.5 µM | 2% of 350,000 active | AID 602393; in the data active = activation above about 40%; inconclusive = no clear call, values can overlap the other calls;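 note: 0% = median of the plate's neutral control wells and 100% = double that signal; a rise in the Bmi1 reporter signal indicates esBAF inhibition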
MITF act: activators of MITF-driven TRPM1 promoter activity in SK-MEL-5 cells | activation, % at 12.5 µM | SK-MEL-5 TRPM1-promoter luciferase, 24 h; % of positive control, neutral wells = 0 | 0.75% of 300,000 active | AID 588334;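 active = mean activation of at least 80% with every replicate also reaching 80%; inconclusive = mean reaches 80% but some replicate falls short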;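 note: 0% = neutral control wells and 100% = parthenolide positive control wells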
Wnt act: activates Wnt/beta-catenin signaling in a reporter cell assay | activator, plate reader | activation, % at 9.35 µM | 1.2% of 300,000 active | AID 743398; in the data active = activation above about 30%, passing the limit was not always enough; inconclusive = no clear call, values can overlap the other calls;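 note: 0% = neutral control wells and 100% = positive control wells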
* hit, by the source's call; i = inactive; ? = inconclusive; . = no result shown; [ ] = dose if it differs, or a comment.

SMILES	Env fusion inh	ERAP1 inh	Cneo AK release	esBAF inh	MITF act	Wnt act
O=C(Nc1cccc(/C=C/c2nc3ccccc3c(=O)[nH]2)c1)c1ccccc1Cl	-37	-2	3	80*	65	17
CC(/C=N\NC(=O)Cn1c(C)nc2ccccc21)=C\c1ccccc1	86*	.	1	9	-5	-10
CC(=O)N[C@H]1CC[C@@H](CCNC(=O)C2CCC2)O[C@H]1CO	-2[16.7 µM]	6	112*	5	.	.
Cc1[nH]c2ccc(C(=O)Nc3ccncc3)cc2c1C	-19	-2	-1	12	8	1
C[C@H](CO)N1C[C@H](C)[C@H](CN(C)S(=O)(=O)c2ccccc2)Oc2ccc(NS(=O)(=O)c3cccs3)cc2CC1=O	64*[16.7 µM]	-3	3	4	.	.
COC(=O)c1oc2ccc(OC)cc2c1N	-221	.	-2	32	45	.
CC(=O)Nc1cccc(NC(=O)COc2ccccc2C)c1	-97	-2	-4	13	.	4
O=C(Nc1ccc(N2CCOCC2)c(Cl)c1)c1ccc(F)cc1	.	7	-5	?	122*	16
Cc1ccc(C(=O)NCCc2ccc(F)cc2)s1	-19	0	0	17	89*	42*
C[C@@H]1CCCCO[C@@H](CN(C)S(=O)(=O)c2ccc(Cl)cc2)[C@H](C)CN([C@H](C)CO)C(=O)c2cc(NC(=O)C3CCCCC3)ccc2O1	31[16.7 µM]	2	-2	5	.	.
C=CCn1c(SCc2c(C)noc2C)nc2ccccc2c1=O	62*	.	-3	.	-2	.
Cc1cc(C)n2nc(C(=O)OCC(=O)N(C)C3CCS(=O)(=O)C3)nc2n1 (centres undefined)	.	0	0	-8	2	-1
Cc1ccccc1/C=N\NC(=O)c1csnn1	.	.	-2	27	.	-2
Cc1ccc(S(=O)(=O)Nc2ccc3c(c2)C(=O)N([C@H](C)CO)C[C@@H](C)[C@@H](CN(C)Cc2ccc4c(c2)OCO4)OCCCC[C@@H](C)O3)cc1	13[16.7 µM]	-3	-1	-5	.	.
CC(=Nc1ccc(C)c(C)c1)C1=C(O)CSC1=O	.	.	0	51*	132*	.
COc1ccccc1-c1nc(-c2ccc(C)nc2OC)no1	-134	.	-9	69*	.	61*
O=C(O)C(=O)/C(=C\c1ccccc1)c1ccc2ccccc2n1	.	0	-5	37	6	.
O=C(Cc1nc2ccccc2[nH]c1=O)c1ccccc1	-98	-1	.	.	29	33*
CSc1ccc(/C=C/C(=O)c2ccc(NC(=O)C(C)C)cc2)cc1	.	.	.	.	4	.
CCCNc1nc2nc3ccccn3c(=O)c2cc1C(=O)NCCN1CCOCC1	-7	58*	0	-5	2	0
CN1C(=O)c2cc(NC(=O)Nc3ccccc3F)ccc2OC[C@H]2O[C@@H](CC(=O)NCCc3ccncc3)CC[C@H]21	-7[16.7 µM]	.	1	2	.	.
O=C(C[C@@H]1C[C@@H]2c3cc(NC(=O)C4CCC4)ccc3O[C@@H]2[C@@H](CO)O1)NCc1ccccn1	?	-1	2	1	.	.
CC(C)C#Cc1ccc2c(c1)O[C@H](CN(C)C(=O)c1ccccn1)[C@@H](C)CN([C@@H](C)CO)S2(=O)=O	13[16.7 µM]	3	58	3	.	.
C[C@@H]1CN([C@H](C)CO)C(=O)c2cc(NS(C)(=O)=O)ccc2O[C@H]1CN(C)Cc1ccc(C(F)(F)F)cc1	26[16.7 µM]	2	-4	-5	.	.
O=C(C[C@@H]1CC[C@@H]2[C@H](COC[C@@H](O)CN2Cc2cccc(-c3ccncc3)c2)O1)N1CCN(c2ccccc2)CC1	.	-1	4	-11	.	.
SMILES	Env fusion inh	ERAP1 inh	Cneo AK release	esBAF inh	MITF act	Wnt act
Cn1c(CNc2ccc(O)cc2)nc2ccccc21	-4	0	4	34	10	21
COc1ccc(C(=O)Nc2ccc(Cl)cn2)cc1Cl	-54	.	-2	69*	?	?
COc1ccc(C(=O)Nc2cccc(/C=C(\CCC(=O)O)c3nc4ccccc4s3)c2)cc1	-9	0	-2	20	3	15
Cc1ccc(-c2ccc3c(c2)O[C@@H](CN(C)Cc2cccnc2)[C@H](C)CN([C@H](C)CO)S3(=O)=O)cc1	75*[16.7 µM]	-2	8	-2	.	.
CN(C)S(=O)(=O)c1cc(NC(=O)CSc2nn(-c3ccc(Cl)cc3)c(=S)s2)ccc1Cl	133*	.	.	.	-12	-2
C[C@H](CO)N1C[C@H](C)[C@@H](CN(C)C(=O)C2CC2)Oc2cc(-c3ccc(F)cc3)ccc2S1(=O)=O	8[16.7 µM]	.	.	11	.	.
Clc1ccc(CSc2ccc(-c3ccco3)nn2)cc1	-10	7	.	.	65	13
CCOc1c(C)cnc2c1c(=O)n(Cc1ccc(Cl)cc1)c(=O)n2C	85*	1	1	-10	-6	-1
O=C(C[C@H]1CC[C@@H]2[C@H](COC[C@H](O)CN2Cc2nccs2)O1)NCc1ccc(F)cc1	-6[16.7 µM]	2	0	-3	.	.
CO[C@@H]1CN(C)C(=O)c2cc(NC(=O)c3ccc(F)cc3)ccc2OC[C@H](C)N(C(=O)CN(C)C)C[C@@H]1C	-6[16.7 µM]	-1	-11	1	.	.
COc1ccc(S(=O)(=O)N2CCCCC2c2cc(C(=O)Nc3ccc4c(c3)OCO4)no2)cc1 (centres undefined)	17	-1	0	16	.	-1
Cc1c(C(=O)/C=C/c2cccs2)oc2ccc(F)cc12	.	.	-7	63*	23	.
O=C(Nc1ccc([N+](=O)[O-])cc1)C(=O)Nc1cccc(C(=O)O)c1	115*	1	-14	-89	-101	-3
Cc1cccc(/C(N)=N/OC(=O)c2ccc(Br)o2)c1	-16	.	.	.	58	46*
CC(C)Oc1ccc(C2CC(=O)N(c3ccc(C(=O)O)cc3)C2=O)cc1 (centres undefined)	8	4	-1	-1	3	-1
O=C(C[C@H]1CC[C@@H]2[C@H](COC[C@@H](O)CN2C(=O)Nc2cccc(Cl)c2)O1)NCC1CCCCC1	.	0	-8	9	.	.
CC(C)=CC(=O)Nc1ccc(Cl)cc1	-40	14	.	.	89*	45*
[O-]/[N+](=C\C=C\c1ccccc1)c1ccccc1	-52	2	2	34	94*	29
CC(=O)c1cccc(OCc2cc(C(=O)NCc3nc(C)c(C)s3)no2)c1	-34	2	1	48*	68	10
CC(C)CC#Cc1ccc2c(c1)O[C@H](CN(C)Cc1ccc(C(=O)O)cc1)[C@@H](C)CN([C@H](C)CO)S2(=O)=O	15[16.7 µM]	.	-9	6	.	.
CC(C)(C)n1ncc2c(=O)n(CC(=O)c3ccccc3)cnc21	.	.	6	19	96*	.
CCOCCOC(=O)c1[nH]c2c(c1C)C(=O)CC(c1ccc(OC)c(OC)c1)C2 (centres undefined)	16	6	-1	-4	-16	-2

Assay outcomes deposited in PubChem BioAssay by Broad Institute.
